Experimental data as given in ChEMBL document CHEMBL1125064, “Synthesis and antiviral activity of (S)-9-[4-hydroxy-3-(phosphonomethoxy)butyl]guanine” (1990).
Converted amounts (≈) assume the structure as drawn.

Key:
Assay type in all cases: functional
[1] = Antiviral activity against herpesvirus […] cells in tissue culture; conditions: Homo sapiens; read-out: ID50 (the source's name)
[2] = tested on: Vero; assay: Antiviral activity against herpesvirus vero cells in tissue culture; conditions: Chlorocebus sabaeus, read-out: ID50 (the source's name)
[3] = tested on: Human betaherpesvirus 5; assay: Antiviral activity against herpesvirus HCMV in AD-169 strain in […] cells; conditions: read-out: ID50 (the source's name)
How it was run: (§1)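 HCMV strain AD-169 plaque-reduction assay in MRC-5 cells (human lung fibroblasts); ID50 reported in µg/mL.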

[4] = tested on: Human alphaherpesvirus 2; assay: Antiviral activity against herpesvirus HSV-2 in G strain in tissue culture in Vero cells; conditions: Human alphaherpesvirus 2, Vero; read-out: ID50 (the source's name)
How it was run: (§2)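 HSV-1 strain BWS or HSV-2 strain G plaque-reduction assay in Vero cells; ID50 reported in µg/mL.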

[5] = tested on: Human alphaherpesvirus 1; assay: Antiviral activity against herpesvirus HSV-1 in BWS strain in Vero cells; conditions: Human alphaherpesvirus 1, Vero; read-out: ID50 (the source's name); how it was run: as §2
[6] = tested on: Vero; assay: Antiviral activity against herpesvirus vero cells in tissue culture.; conditions: Chlorocebus sabaeus, read-out: ID50 (the source's name)
[7] = Antiviral activity against herpesvirus […] cells in tissue culture.; conditions: Homo sapiens; read-out: ID50 (the source's name)
[8] = tested on: Human betaherpesvirus 5; assay: Antiviral activity against herpesvirus HCMV in AD-169 strain in tissue culture.; conditions: read-out: ID50 (the source's name); how it was run: as §1
[9] = tested on: Human alphaherpesvirus 2; assay: Antiviral activity against herpesvirus HSV-2 in G strain in tissue culture.; conditions: read-out: ID50 (the source's name); how it was run: as §2
[10] = tested on: Human alphaherpesvirus 1; assay: Antiviral activity against herpesvirus HSV-1 in BWS strain in tissue culture.; conditions: read-out: ID50 (the source's name); how it was run: as §2

| Structure (SMILES) | IC50 [1] | IC50 [2] | IC50 [3] | IC50 [4] | IC50 [5] | IC50 [6] | IC50 [7] | IC50 [8] | IC50 [9] | IC50 [10] |
| --- | --- | --- | --- | --- | --- | --- | --- | --- | --- | --- |
| Nc1nc(O)c2ncn(CC[C@@H](CO)OCP(=O)(O)O)c2n1 | 10 µg/mL (≈ 30 µM) | > 100 µg/mL | 1 µg/mL (≈ 3 µM) | 97 µg/mL (≈ 291 µM) | > 100 µg/mL |  |  |  |  |  |
| Nc1ccn(CC[C@@H](CO)OCP(=O)(O)O)c(=O)n1 | > 100 µg/mL | > 100 µg/mL | > 100 µg/mL | > 100 µg/mL | > 100 µg/mL |  |  |  |  |  |
| Nc1ncnc2c1ncn2CC[C@@H](CO)OCP(=O)(O)O | > 100 µg/mL | > 100 µg/mL | > 100 µg/mL | > 100 µg/mL | > 100 µg/mL |  |  |  |  |  |
| Nc1nc2c(ncn2COC(CO)CO)c(=O)[nH]1 [GANCICLOVIR] |  |  |  |  |  | > 100 µg/mL | > 100 µg/mL | 5 µg/mL (≈ 19.6 µM) | 1.6 µg/mL (≈ 6.27 µM) | 0.2 µg/mL (≈ 0.784 µM) |
